Experimental data published in ChEMBL document CHEMBL4020840, “Synthesis and Biological Evaluation of Selenium-Containing 4-Anilinoquinazoline Derivatives as Novel Antimitotic Agents” (J Med Chem, 2018).
pIC50: −log10 of the molar value.

How the values were obtained:
A549 [1] = assay: Cell cycle arrest in human A549 cells assessed as accumulation at G2/M phase at 4 nM after 12 hrs by propidium iodide staining based flow cytometry (reference value: 10.13%); assay type: functional
Method in brief: (§1)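 A549 seeded in six-well plates at 3 × 10⁵ cells/well and treated for 12 or 24 h; vehicle 0.01% DMSO. Cells fixed overnight in ice-cold 70% ethanol, treated with RNase A at 37 °C for 30 min, then stained with PI at 4 °C for 30 min. About 10 000 events acquired by flow cytometry at 488 nm; three experiments.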

A549 [2] = assay: Growth inhibition of human A549 cells after 48 hrs by MTT assay; assay type: functional, cell-based; conditions: A549, 48 h
HCT-116 = assay: Growth inhibition of human HCT116 cells after 48 hrs by MTT assay; assay type: functional, cell-based; conditions: HCT-116, 48 h
Method in brief: (§2)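 MTT assay: log-phase cells plated at 5 × 10³/well for 24 h, then exposed to a range of test concentrations for 48 h. MTT (5 mg/mL) added for 4 h, formazan dissolved in DMSO, absorbance read at 570 nm. IC50 is the concentration giving 50% growth inhibition, from dose-response curves; at least three independent experiments, mean ± SE.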

A549/CDDP = assay: Growth inhibition of human A549/CDDP cells after 48 hrs by MTT assay; assay type: functional, cell-based; method in brief: as §2
A549 [3] = assay: Induction of mitochondrial membrane disruption in human A549 cells assessed as cells with intact mitochondrial membrane at 8 nM after 48 hrs by JC1 staining based flow cytometry (reference value: 99.13%); assay type: functional
A549 [4] = assay: Induction of apoptosis in human A549 cells assessed as live cells at 4 nM after 24 hrs by Annexin V-FITC/propidium iodide staining based flow cytometry (reference value: 98.84%); assay type: functional
A549 [5] = assay: Induction of mitochondrial membrane disruption in human A549 cells assessed as cells with mitochondrial membrane potential loss at 2 nM after 48 hrs by JC1 staining based flow cytometry (reference value: 0.82%); assay type: functional
A549 [6] = assay: Induction of apoptosis in human A549 cells assessed as necrotic cells at 4 nM after 24 hrs by Annexin V-FITC/propidium iodide staining based flow cytometry (reference value: 0.10%); assay type: functional
MGC-803 = assay: Antiproliferative activity against human MGC803 cells after 48 hrs by MTT assay; assay type: functional, cell-based; conditions: MGC-803, 48 h; method in brief: as §2
L02 = assay: Antiproliferative activity against human LO2 cells after 48 hrs by MTT assay; assay type: cell-based; conditions: L02, 48 h; method in brief: as §2
A549 [7] = assay: Induction of apoptosis in human A549 cells assessed as late apoptotic cells at 2 nM after 24 hrs by Annexin V-FITC/propidium iodide staining based flow cytometry (reference value: 0.08%); assay type: functional
A549 [8] = assay: Induction of apoptosis in human A549 cells assessed as live cells at 2 nM after 48 hrs by Annexin V-FITC/propidium iodide staining based flow cytometry (reference value: 98.49%); assay type: functional
[9] = Selectivity index, ratio of IC50 for human BJ cells to IC50 for human A549 cells; assay type: functional
Method in brief: (§3)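 MTT assay in normal cells and A549: seeding at 5 × 10³ cells/well for 24 h, 48 h compound exposure, then 5 mg/mL MTT for 4 h, DMSO solubilisation and absorbance at 570 nm. IC50 values came from dose–response curves of at least three independent experiments. Selectivity ratio = IC50 in normal cells / IC50 in A549.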

[10] = Selectivity index, ratio of IC50 for HLF to IC50 for human A549 cells; method in brief: as §3
LoVo = assay: Growth inhibition of human LoVo cells after 48 hrs by MTT assay; assay type: functional, cell-based; method in brief: as §2
A549 [11] = assay: Induction of mitochondrial membrane disruption in human A549 cells assessed as cells with intact mitochondrial membrane at 2 nM after 48 hrs by JC1 staining based flow cytometry (reference value: 99.13%); assay type: functional
A549 [12] = assay: Induction of mitochondrial membrane disruption in human A549 cells assessed as cells with intact mitochondrial membrane at 4 nM after 48 hrs by JC1 staining based flow cytometry (reference value: 99.13%); assay type: functional
A549 [13] = assay: Induction of apoptosis in human A549 cells assessed as live cells at 2 nM after 24 hrs by Annexin V-FITC/propidium iodide staining based flow cytometry (reference value: 98.84%); assay type: functional
A549 [14] = assay: Induction of mitochondrial membrane disruption in human A549 cells assessed as cells with mitochondrial membrane potential loss at 8 nM after 48 hrs by JC1 staining based flow cytometry (reference value: 0.82%); assay type: functional
A549 [15] = assay: Induction of apoptosis in human A549 cells assessed as early apoptotic cells at 4 nM after 24 hrs by Annexin V-FITC/propidium iodide staining based flow cytometry (reference value: 0.98%); assay type: functional
A549 [16] = assay: Induction of apoptosis in human A549 cells assessed as necrotic cells at 2 nM after 48 hrs by Annexin V-FITC/propidium iodide staining based flow cytometry relative to control; assay type: functional
[17] = Antiproliferative activity against HLF after 48 hrs by MTT assay; assay type: cell-based; conditions: Homo sapiens; method in brief: as §2
[18] = Selectivity index, ratio of IC50 for human LO2 cells to IC50 for human A549 cells; assay type: functional; method in brief: as §3
A549 [19] = assay: Induction of apoptosis in human A549 cells assessed as late apoptotic cells at 4 nM after 24 hrs by Annexin V-FITC/propidium iodide staining based flow cytometry (reference value: 0.08%); assay type: functional
A549 [20] = assay: Induction of apoptosis in human A549 cells assessed as necrotic cells at 4 nM after 48 hrs by Annexin V-FITC/propidium iodide staining based flow cytometry relative to control; assay type: functional
A549 [21] = assay: Induction of apoptosis in human A549 cells assessed as late apoptotic cells at 2 nM after 48 hrs by Annexin V-FITC/propidium iodide staining based flow cytometry (reference value: 0.03%); assay type: functional
[22] = Inhibition of porcine brain tubulin polymerization measured every 60 secs for 90 mins by DAPI staining based fluorescence assay; set-up: species or system Sus scrofa
Method in brief: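 Purified tubulin was tested in a kit assay. Final buffer: 80 mM PIPES sesquisodium (pH 6.9), 2.0 mM MgCl₂, 0.5 mM EGTA, 1 mM GTP, 10.2% glycerol. Compound (0.1–10 μM) was prewarmed at 37 °C for 1 min before tubulin was added. DAPI reporter fluorescence (ex 340 / em 410 nm) was read every 60 s for 90 min. Area under the curve gave percent inhibition versus control and the IC50.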

MDA-MB-231 = assay: Growth inhibition of human MDA-MB-231 cells after 48 hrs by MTT assay; assay type: functional, cell-based; conditions: MDA-MB-231, 48 h; method in brief: as §2
[23] = Growth inhibition of human HepG2/DOX cells after 48 hrs by MTT assay; assay type: functional, cell-based; method in brief: as §2
A549 [24] = assay: Induction of apoptosis in human A549 cells assessed as early apoptotic cells at 4 nM after 48 hrs by Annexin V-FITC/propidium iodide staining based flow cytometry (reference value: 1.48%); assay type: functional
A549 [25] = assay: Induction of apoptosis in human A549 cells assessed as necrotic cells at 2 nM after 24 hrs by Annexin V-FITC/propidium iodide staining based flow cytometry (reference value: 0.10%); assay type: functional
MCF7 = assay: Antiproliferative activity against human MCF7 cells after 48 hrs by MTT assay; assay type: functional, cell-based; conditions: MCF7, 48 h; method in brief: as §2
A549 [26] = assay: Cell cycle arrest in human A549 cells assessed as accumulation at G2/M phase at 4 nM after 24 hrs by propidium iodide staining based flow cytometry (reference value: 10.13%); assay type: functional; method in brief: as §1

## C[Se]c1ccc(N(C)c2nc(C)nc3ccccc23)cc1
A549 [1]
  Activity: 67.1%
A549 [2]
  pIC50: 8.70
HCT-116
  pIC50: 8.52
A549/CDDP
  pIC50: 8.05
A549 [3]
  Activity: 36.52%
A549 [4]
  Activity: 64.86%
A549 [5]
  Activity: 15.85%
A549 [6]
  Activity: 2.28%
MGC-803
  pIC50: 8.15
L02
  pIC50: 7.72
A549 [7]
  Activity: 3.82%
A549 [8]
  Activity: 49.81%
[9]
  Ratio IC50: 9.5
[10]
  Ratio IC50: 10
LoVo
  pIC50: 8.05
A549 [11]
  Activity: 83.86%
A549 [12]
  Activity: 56.98%
A549 [13]
  Activity: 78.97%
A549 [14]
  Activity: 63.13%
A549 [15]
  Activity: 26.51%
A549 [16]
  Activity: 3.19%
[17]
  pIC50: 7.70
[18]
  Ratio IC50: 9.5
A549 [19]
  Activity: 6.35%
A549 [20]
  Activity: 6.8%
A549 [21]
  Activity: 20.5%
[22]
  pIC50: 5.72
MDA-MB-231
  pIC50: 8.40
[23]
  pIC50: 8.10
A549 [24]
  Activity: 54.14%
A549 [25]
  Activity: 0.9%
MCF7
  pIC50: 8.00
A549 [26]
  Activity: 87.16%
